Assay results as given in ChEMBL document CHEMBL1143320, “Benzyldihydroxyoctenone, a novel anticancer agent, induces apoptosis via mitochondrial-mediated pathway in androgen-sensitive LNCaP prostate cancer cells” (Bioorg Med Chem Lett, 2009).
The source made the active and inactive calls.

Experiments:
Assay type in all cases: functional, cell-based
LNCaP [1] = experiment: Induction of apoptosis in human LNCAP cells assessed as inhibition of PSA mRNA transcription at 30 uM after 24 hrs by RT-PCR in presence of DHT
Method in brief: (§1)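 Cells were treated as for the blots (24 h compound, then DHT 1.0 nM or none). Total RNA (2 µg) was reverse-transcribed and AR and PSA were quantified by real-time PCR. Relative levels were calculated by the comparative threshold cycle method, with GAPDH as housekeeping gene.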

LNCaP [2] = experiment: Induction of apoptosis in human LNCAP cells assessed as inhibition of AR mRNA transcription at 30 uM after 24 hrs by RT-PCR in presence of DHT; method in brief: as §1
LNCaP [3] = experiment: Induction of apoptosis in human LNCAP cells assessed as procaspase-8 cleavage at 30 uM by Western blot; details: TDE = time-dependent effect
Method in brief: (§2)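 Cells were treated for various times and total cell lysates prepared. Lysates were resolved on 8–14% polyacrylamide gels and immunoblotted with an antibody to each protein, with b-actin as internal control.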

LNCaP [4] = experiment: Cell cycle arrest in human LNCAP cells assessed as accumulation at subG1 phase at 30 uM by flow cytometry; details: TDE = time-dependent effect
Method in brief: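 LNCaP cells exposed for various times, then fixed nuclei stained with propidium iodide. DNA content read by flow cytometry, 10,000 nuclei per sample. Sub-G1 fraction reported as means ± SD of three separate experiments.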

LNCaP [5] = experiment: Induction of apoptosis in human LNCAP cells assessed as inhibition of PSA protein expression at 30 uM by Western blot; details: TDE = time-dependent effect
LNCaP [6] = experiment: Induction of apoptosis in human LNCAP cells assessed as decrease in procaspase-9 expression at 30 uM after 24 hrs by Western blot; method in brief: as §2
LNCaP [7] = experiment: Induction of apoptosis in human LNCAP cells assessed as inhibition of DHT-induced PSA protein expression at 30 uM after 24 hrs by Western blot
Method in brief: (§3)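 LNCaP cells were grown 48 h in RPMI 1640 with 10% FBS, then exposed 24 h to compound given in ethanol. This was followed by 2 h with or without DHT (0.1 and 1 nM). Lysate protein was measured by BCA, run on SDS–PAGE and blotted to nitrocellulose. Blots were probed with primary and peroxidase-conjugated secondary antibodies, with chemiluminescent detection.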

LNCaP [8] = experiment: Induction of apoptosis in human LNCAP cells assessed as inhibition of DHT-induced AR protein expression at 30 uM after 24 hrs by Western blot; method in brief: as §3
LNCaP [9] = experiment: Induction of apoptosis in human LNCAP cells assessed as decrease in Bcl-XL levels at 30 uM after 24 hrs by Western blot; method in brief: as §2
LNCaP [10] = experiment: Induction of apoptosis in human LNCAP cells assessed as decrease in Bcl2 levels at 30 uM after 48 hrs by Western blot; method in brief: as §2
LNCaP [11] = experiment: Induction of apoptosis in human LNCAP cells assessed as procaspase-3 cleavage at 30 uM after 24 hrs by Western blot; method in brief: as §2
LNCaP [12] = experiment: Induction of apoptosis in human LNCAP cells assessed as inhibition of AR protein expression at 30 uM by Western blot; details: TDE = time-dependent effect
LNCaP [13] = experiment: Induction of apoptosis in human LNCAP cells assessed as DNA fragmentation at 30 uM by TUNEL assay
Method in brief: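 Cells were treated for the indicated times, then fixed and permeabilized. They were stained with fluorescent TUNEL reagent and analysed by flow cytometry for DNA fragmentation.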

LNCaP [14] = experiment: Induction of apoptosis in human LNCAP cells assessed as increase in mitochondrial cytochrome C release at 30 uM after 24 hrs by Western blot; method in brief: as §2
LNCaP [15] = experiment: Induction of apoptosis in human LNCAP cells assessed as PARP cleavage at 30 uM after 24 hrs by Western blot; method in brief: as §2
LNCaP [16] = experiment: Induction of apoptosis in human LNCAP cells assessed as inhibition of AR mRNA transcription at 30 uM after 24 hrs by RT-PCR; method in brief: as §1
LNCaP [17] = experiment: Induction of apoptosis in human LNCAP cells assessed as decrease in procaspase-8 expression at 30 uM after 24 hrs by Western blot; method in brief: as §2
LNCaP [18] = experiment: Induction of apoptosis in human LNCAP cells assessed as inhibition of PSA mRNA transcription at 30 uM after 24 hrs by RT-PCR; method in brief: as §1

Measured: Activity

C/C=C(\Cc1ccccc1)C(=O)CC(O)CCO (stereo not drawn)
active: LNCaP [1] | LNCaP [2] | LNCaP [3] tde | LNCaP [4] tde | LNCaP [5] tde | LNCaP [6] | LNCaP [7] | LNCaP [8] | LNCaP [9] | LNCaP [10] | LNCaP [11] | LNCaP [12] tde | LNCaP [13] | LNCaP [14] | LNCaP [15] | LNCaP [16] | LNCaP [17] | LNCaP [18]
